This note sets out measurements from ChEMBL document CHEMBL2321702, “Synthesis and antimalarial efficacy of two-carbon-linked, artemisinin-derived trioxane dimers in combination with known antimalarial drugs” (J Med Chem, 2013).

The subject of data set [1] is Mus musculus. In words: Toxicity in po dosed C57BL/6J mouse infected with Plasmodium berghei ANKA assessed as average body weight gain measured on day 3 (reference value: 7.7 g). It counts as organism-based. Conditions: in vivo.
The test system of data set [2] is Plasmodium berghei. Briefly: Antimalarial activity against Plasmodium berghei ANKA infected in C57BL/6J mouse assessed as suppression of blood parasitemia level at 150 mg/kg, po measured on day 3 relative to vehicle-treated control. It counts as functional. The method, boiled down:
(§1)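 Single-dose oral monotherapy without adjuvant, at 120 or 150 mg/kg, given by gavage 24 h after infecting male C57BL/6J mice (four per group) with 2×10^7 P. berghei ANKA-parasitized erythrocytes. Blood parasitemia was measured on day 3 relative to vehicle controls. Survival was recorded over a 60-day study.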

The test system of data set [3] is Plasmodium berghei. In words: Antimalarial activity against Plasmodium berghei ANKA infected in C57BL/6J mouse assessed as suppression of blood parasitemia level at 6 mg/kg, po measured on day 3 relative to vehicle-treated control in presence of lumefantrine. It counts as functional. In short, it runs like this: (§2)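 P. berghei ANKA infection (2×10^7 parasitized erythrocytes) in male C57BL/6J mice, four per group. A single oral dose was given 24 h post-infection: trioxane 6 mg/kg plus lumefantrine 18 mg/kg. Day-3 blood parasitemia was compared with vehicle mice, and survival was tracked up to 60 days.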

Data set [4] has as its system Plasmodium berghei. In words: Antimalarial activity against Plasmodium berghei ANKA infected in C57BL/6J mouse assessed as suppression of blood parasitemia level at 6 mg/kg, po measured on day 3 relative to vehicle-treated control in presence of mefloquine. Format: functional. In short, it runs like this:
(§3)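 Male C57BL/6J mice (5 weeks old, about 20 g; four per group) were infected with P. berghei ANKA (2×10^7 parasitized erythrocytes). After 24 h, each received a single 200 μL oral gavage of trioxane 6 mg/kg plus mefloquine hydrochloride 18 mg/kg in 7:3 Tween:EtOH diluted with water. Blood parasitemia was read on day 3, and survival was followed to day 60 against untreated mice.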

Data set [5] relates to Plasmodium berghei. Briefly: Antimalarial activity against Plasmodium berghei ANKA infected in C57BL/6J mouse assessed as suppression of blood parasitemia level at 6 mg/kg, po measured on day 3 relative to vehicle-treated control in presence of mef-HCl. It counts as functional. The method, boiled down: as §3
In data set [6] the test system is Plasmodium berghei. In words: Antimalarial activity against Plasmodium berghei ANKA infected in C57BL/6J mouse assessed as average survival time at 6 mg/kg, po in presence of lumefantrine (reference value: 8.8 days). It counts as functional. The method, boiled down:
as §2

Data set [7] relates to Plasmodium berghei. Briefly: Antimalarial activity against Plasmodium berghei ANKA infected in C57BL/6J mouse assessed as average survival time at 6 mg/kg, po in presence of mefloquine (reference value: 8.8 days). Format: functional. The method, boiled down: as §3
The subject of data set [8] is Plasmodium berghei. In words: Antimalarial activity against Plasmodium berghei ANKA infected in C57BL/6J mouse assessed as average survival time at 150 mg/kg, po (reference value: 8.8 days). It counts as functional. The method, boiled down:
as §1

Data set [9] concerns Plasmodium berghei. Briefly: Antimalarial activity against Plasmodium berghei ANKA infected in C57BL/6J mouse assessed as average survival time at 6 mg/kg, po in presence of Mef-HCl (reference value: 7.3 days). Format: functional. In short, it runs like this: as §3
Data set [10] relates to Plasmodium berghei. Briefly: Antimalarial activity against Plasmodium berghei ANKA infected in C57BL/6J mouse assessed as suppression of blood parasitemia level at 120 mg/kg, po measured on day 3 relative to vehicle-treated control. Format: functional. The method, boiled down: as §1
Data set [11] has as its system Plasmodium berghei. Briefly: Antimalarial activity against Plasmodium berghei ANKA infected in C57BL/6J mouse assessed as average survival time at 120 mg/kg, po (reference value: 7.3 days). Format: functional. The method, boiled down: as §1

`CO/N=C(/C[C@H]1O[C@@H]2O[C@@]3(C)CC[C@H]4[C@H](C)CC[C@@H]([C@H]1C)[C@@]24OO3)[C@H]1O[C@@H]2O[C@@]3(C)CC[C@H]4[C@H](C)CC[C@@H]([C@H]1C)[C@@]24OO3`: the Activity in data set [1] is on record as 10.7 g; in [2], 98%; in [3], more than 99.9%; in data set [4], more than 99.9%; in data set [5] it was more than 99.9%. The MST in [6] is 26.3 days; in data set [7], 49 days; in data set [8] it was 8.3 days; in data set [9], 60 days.
As to `C#CCO/N=C(/C[C@H]1O[C@@H]2O[C@@]3(C)CC[C@H]4[C@H](C)CC[C@@H]([C@H]1C)[C@@]24OO3)[C@H]1O[C@@H]2O[C@@]3(C)CC[C@H]4[C@H](C)CC[C@@H]([C@H]1C)[C@@]24OO3`, the Activity in data set [1] is reported as 12 g; in data set [2] it was more than 99.9%; in data set [3], more than 99.9%; in [4], more than 99.9%; in [5], more than 99.9%. In addition, the MST in data set [6] worked out at 60 days; in data set [8], 46.8 days; in data set [9], 60 days.
For the compound `C[C@H]1[C@@H](/C(C[C@H]2O[C@@H]3O[C@@]4(C)CC[C@H]5[C@H](C)CC[C@@H]([C@H]2C)[C@@]35OO4)=N\OC(C)(C)C)O[C@@H]2O[C@@]3(C)CC[C@H]4[C@H](C)CC[C@@H]1[C@@]24OO3`, the Activity in [4] is listed as more than 99.9%.
As to `C=CCO/N=C(/C[C@H]1O[C@@H]2O[C@@]3(C)CC[C@H]4[C@H](C)CC[C@@H]([C@H]1C)[C@@]24OO3)[C@H]1O[C@@H]2O[C@@]3(C)CC[C@H]4[C@H](C)CC[C@@H]([C@H]1C)[C@@]24OO3`, the Activity in data set [2] is recorded as more than 99%; in [10], more than 99.9%; in data set [3], more than 99.9%; in data set [4], more than 99.9%; in [5], more than 99.9%. For the same compound, the MST in data set [6] was 41.3 days; in data set [7] it was 49 days; in [8], 46.8 days; in data set [11], 40.3 days; in [9], 40.3 days.
For the compound `C[C@H]1[C@@H](/C(C[C@H]2O[C@@H]3O[C@@]4(C)CC[C@H]5[C@H](C)CC[C@@H]([C@H]2C)[C@@]35OO4)=N\O)O[C@@H]2O[C@@]3(C)CC[C@H]4[C@H](C)CC[C@@H]1[C@@]24OO3`, the Activity in [5] is reported as more than 99.9%. The MST in data set [9] was 52.5 days.
As for `C[C@H]1[C@@H](/C(C[C@H]2O[C@@H]3O[C@@]4(C)CC[C@H]5[C@H](C)CC[C@@H]([C@H]2C)[C@@]35OO4)=N\OCC2CC2)O[C@@H]2O[C@@]3(C)CC[C@H]4[C@H](C)CC[C@@H]1[C@@]24OO3`, the Activity in [4] is more than 99.9%. Besides, in data set [7], the MST was 41 days.
In the case of `COP(=O)(OC)O/N=C(/C[C@H]1O[C@@H]2O[C@@]3(C)CC[C@H]4[C@H](C)CC[C@@H]([C@H]1C)[C@@]24OO3)[C@H]1O[C@@H]2O[C@@]3(C)CC[C@H]4[C@H](C)CC[C@@H]([C@H]1C)[C@@]24OO3`, in [5], the Activity is reported as more than 99.9%. In [9], the MST worked out at 56 days.
In the case of `C[C@H]1[C@@H](C(=O)C[C@H]2O[C@@H]3O[C@@]4(C)CC[C@H]5[C@H](C)CC[C@@H]([C@H]2C)[C@@]35OO4)O[C@@H]2O[C@@]3(C)CC[C@H]4[C@H](C)CC[C@@H]1[C@@]24OO3`, the Activity in [5] is listed as more than 99.9%.
As for `CO[C@H]1O[C@@H]2O[C@@]3(C)CC[C@H]4[C@H](C)CC[C@@H]([C@H]1C)[C@@]24OO3` [ARTEMETHER], the Activity in [3], in [4] and in data set [5] was more than 99.9% throughout. In addition, the MST came to 19 days in data set [6] and 40 days in data set [9].
In the case of `CCOP(=O)(OCC)O/N=C(/C[C@H]1O[C@@H]2O[C@@]3(C)CC[C@H]4[C@H](C)CC[C@@H]([C@H]1C)[C@@]24OO3)[C@H]1O[C@@H]2O[C@@]3(C)CC[C@H]4[C@H](C)CC[C@@H]([C@H]1C)[C@@]24OO3`, the Activity in [5] was more than 99.9%. Moreover, the MST in data set [9] turned out to be 21.5 days.
Regarding `CC(=O)O/N=C(/C[C@H]1O[C@@H]2O[C@@]3(C)CC[C@H]4[C@H](C)CC[C@@H]([C@H]1C)[C@@]24OO3)[C@H]1O[C@@H]2O[C@@]3(C)CC[C@H]4[C@H](C)CC[C@@H]([C@H]1C)[C@@]24OO3`, the Activity in [5] is reported as more than 99.9%.
As to `CO/N=C(\C[C@H]1O[C@@H]2O[C@@]3(C)CC[C@H]4[C@H](C)CC[C@@H]([C@H]1C)[C@@]24OO3)[C@H]1O[C@@H]2O[C@@]3(C)CC[C@H]4[C@H](C)CC[C@@H]([C@H]1C)[C@@]24OO3`, in data set [4], the Activity is recorded as more than 99.9%. Also, the MST in data set [7] stood at 37 days.
In the case of `C[C@H]1[C@@H](/C(C[C@H]2O[C@@H]3O[C@@]4(C)CC[C@H]5[C@H](C)CC[C@@H]([C@H]2C)[C@@]35OO4)=N\OC(=O)N(C)C)O[C@@H]2O[C@@]3(C)CC[C@H]4[C@H](C)CC[C@@H]1[C@@]24OO3`, in data set [5], the Activity is listed as more than 99.9%.
